# Assay results reported in ChEMBL document CHEMBL1137262, “Design and synthesis of APTCs (aminopyrrolidinetricarboxylic acids): identification of a new group III metabotropic glutamate receptor selective agonist” (Bioorg Med Chem Lett, 2006).
# Key:
# Type in all cases: functional, cell-based
# [1] = target: Metabotropic glutamate receptor 2 (Rattus norvegicus, UniProt P31421); experiment: Activity at rat mGluR2 receptor measured as intracellular calcium concentration in HEK293 cells
# Outline: (§1)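 HEK293 cells were transfected with the indicated receptor, seeded on polyornithine-coated plates and cultured 24 h. Fluorescence (ex 485/em 525 nm) was read every 1.5 s for 60 s after compound addition. Agonism was scored versus basal signal. Dose–response curves were fitted; means of three experiments in triplicate.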
# [2] = target: Metabotropic glutamate receptor 4 (Rattus norvegicus, UniProt P31423); experiment: (§2) Activity at rat mGluR4 receptor measured as intracellular calcium concentration in HEK293 cells; outline: as §1
# [3] = target: Metabotropic glutamate receptor 5 (Rattus norvegicus, UniProt P31424); experiment: Activity at rat mGluR5 receptor measured as intracellular calcium concentration in HEK293 cells; outline: as §1
# [4] = target: Metabotropic glutamate receptor 6 (Rattus norvegicus, UniProt P35349); experiment: Activity at rat mGluR6 receptor measured as intracellular calcium concentration in HEK293 cells; outline: as §1
# [5] = target: Metabotropic glutamate receptor 7 (Rattus norvegicus, UniProt P35400); experiment: Activity at rat mGluR7 receptor measured as intracellular calcium concentration in HEK293 cells; outline: as §1
# [6] = target: Metabotropic glutamate receptor 8 (Rattus norvegicus, UniProt P70579); experiment: (§3) Activity at rat mGluR8 receptor measured as intracellular calcium concentration in HEK293 cells; outline: as §1
# [7] = target: Metabotropic glutamate receptor 4 (Rattus norvegicus) (UniProt P31423); experiment: Activity at rat mGluR4 receptor measured as intracellular calcium concentration in HEK293 cells relative to glutamate
# [8] = target: Metabotropic glutamate receptor 8 (Rattus norvegicus) (UniProt P70579); experiment: Activity at rat mGluR8 receptor measured as intracellular calcium concentration in HEK293 cells relative to glutamate
# [9] = target: Metabotropic glutamate receptor 4 (Rattus norvegicus) (UniProt P31423); experiment: Activity against rat mGluR4 receptor measured as intracellular calcium concentration in HEK293 cells at 450 uM; details: filed as agonist
# [10] = target: Metabotropic glutamate receptor 8 (Rattus norvegicus) (UniProt P70579); experiment: as §3; details: filed as partial agonist; outline: as §1
# [11] = target: Metabotropic glutamate receptor 4 (Rattus norvegicus) (UniProt P31423); experiment: as §2; details: filed as agonist; outline: as §1
# [12] = target: Metabotropic glutamate receptor 1 (Rattus norvegicus, UniProt P23385); experiment: Activity at rat mGluR1 receptor measured as intracellular calcium concentration in HEK293 cells; outline: as §1
# Chain of Metabotropic glutamate receptor 4 (Rattus norvegicus) (P31423 whole entry): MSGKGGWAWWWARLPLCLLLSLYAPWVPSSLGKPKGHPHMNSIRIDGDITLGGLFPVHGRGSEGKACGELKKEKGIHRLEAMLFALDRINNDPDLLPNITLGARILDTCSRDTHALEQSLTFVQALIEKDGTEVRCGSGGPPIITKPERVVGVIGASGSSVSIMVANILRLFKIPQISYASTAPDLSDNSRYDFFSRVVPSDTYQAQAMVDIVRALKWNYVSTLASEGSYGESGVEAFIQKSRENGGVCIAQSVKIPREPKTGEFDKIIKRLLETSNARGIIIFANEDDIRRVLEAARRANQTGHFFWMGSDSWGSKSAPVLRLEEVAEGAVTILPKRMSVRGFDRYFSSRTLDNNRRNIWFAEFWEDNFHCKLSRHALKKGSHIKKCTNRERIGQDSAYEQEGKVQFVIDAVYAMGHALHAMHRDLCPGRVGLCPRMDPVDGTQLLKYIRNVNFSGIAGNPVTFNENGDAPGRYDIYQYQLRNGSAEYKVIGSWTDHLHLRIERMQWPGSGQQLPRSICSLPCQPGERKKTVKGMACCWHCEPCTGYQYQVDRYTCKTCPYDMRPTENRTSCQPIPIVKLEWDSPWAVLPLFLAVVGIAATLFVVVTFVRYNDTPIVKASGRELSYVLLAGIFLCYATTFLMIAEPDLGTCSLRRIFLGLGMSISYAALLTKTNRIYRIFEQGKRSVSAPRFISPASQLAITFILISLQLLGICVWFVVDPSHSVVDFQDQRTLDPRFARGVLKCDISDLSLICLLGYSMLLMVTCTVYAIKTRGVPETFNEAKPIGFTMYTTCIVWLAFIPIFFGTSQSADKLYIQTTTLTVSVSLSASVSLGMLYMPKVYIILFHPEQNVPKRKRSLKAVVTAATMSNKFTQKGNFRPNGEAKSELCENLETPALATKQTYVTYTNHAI
# Chain of Metabotropic glutamate receptor 5 (P31424 whole entry): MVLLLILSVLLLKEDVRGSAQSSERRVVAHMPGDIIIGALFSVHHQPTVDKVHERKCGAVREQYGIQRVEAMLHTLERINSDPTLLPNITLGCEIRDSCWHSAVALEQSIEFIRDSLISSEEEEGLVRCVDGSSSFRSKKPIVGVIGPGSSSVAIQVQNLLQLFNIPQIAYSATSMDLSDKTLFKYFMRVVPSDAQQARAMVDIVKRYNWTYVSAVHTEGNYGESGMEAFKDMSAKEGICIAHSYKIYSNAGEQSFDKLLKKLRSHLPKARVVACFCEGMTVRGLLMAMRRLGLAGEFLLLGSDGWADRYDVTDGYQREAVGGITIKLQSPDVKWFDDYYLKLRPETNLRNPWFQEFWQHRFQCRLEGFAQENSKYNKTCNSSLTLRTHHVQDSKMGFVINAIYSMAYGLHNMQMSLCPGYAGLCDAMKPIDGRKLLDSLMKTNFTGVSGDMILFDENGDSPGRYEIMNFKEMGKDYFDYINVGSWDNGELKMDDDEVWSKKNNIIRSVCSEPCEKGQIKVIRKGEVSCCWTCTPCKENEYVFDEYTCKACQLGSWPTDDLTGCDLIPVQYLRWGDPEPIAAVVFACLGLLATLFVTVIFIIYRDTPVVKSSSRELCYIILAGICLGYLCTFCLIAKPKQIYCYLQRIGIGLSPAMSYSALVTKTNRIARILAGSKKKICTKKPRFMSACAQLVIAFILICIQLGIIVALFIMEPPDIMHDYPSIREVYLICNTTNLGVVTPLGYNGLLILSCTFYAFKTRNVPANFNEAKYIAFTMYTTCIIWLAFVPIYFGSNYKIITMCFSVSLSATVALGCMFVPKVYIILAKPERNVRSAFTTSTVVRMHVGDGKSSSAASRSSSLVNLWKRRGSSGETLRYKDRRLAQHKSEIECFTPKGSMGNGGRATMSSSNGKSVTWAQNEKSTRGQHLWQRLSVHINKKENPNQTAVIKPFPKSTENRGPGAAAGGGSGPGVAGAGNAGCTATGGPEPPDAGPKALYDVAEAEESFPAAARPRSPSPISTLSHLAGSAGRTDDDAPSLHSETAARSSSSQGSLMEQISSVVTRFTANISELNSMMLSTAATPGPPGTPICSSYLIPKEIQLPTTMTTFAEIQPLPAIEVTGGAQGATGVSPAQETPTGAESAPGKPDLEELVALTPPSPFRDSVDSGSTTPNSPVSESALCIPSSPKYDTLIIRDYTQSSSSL
# Chain of Metabotropic glutamate receptor 4 (P31423 whole entry): as the sequence (P31423 whole entry) above
# Chain of Metabotropic glutamate receptor 2 (P31421 whole entry): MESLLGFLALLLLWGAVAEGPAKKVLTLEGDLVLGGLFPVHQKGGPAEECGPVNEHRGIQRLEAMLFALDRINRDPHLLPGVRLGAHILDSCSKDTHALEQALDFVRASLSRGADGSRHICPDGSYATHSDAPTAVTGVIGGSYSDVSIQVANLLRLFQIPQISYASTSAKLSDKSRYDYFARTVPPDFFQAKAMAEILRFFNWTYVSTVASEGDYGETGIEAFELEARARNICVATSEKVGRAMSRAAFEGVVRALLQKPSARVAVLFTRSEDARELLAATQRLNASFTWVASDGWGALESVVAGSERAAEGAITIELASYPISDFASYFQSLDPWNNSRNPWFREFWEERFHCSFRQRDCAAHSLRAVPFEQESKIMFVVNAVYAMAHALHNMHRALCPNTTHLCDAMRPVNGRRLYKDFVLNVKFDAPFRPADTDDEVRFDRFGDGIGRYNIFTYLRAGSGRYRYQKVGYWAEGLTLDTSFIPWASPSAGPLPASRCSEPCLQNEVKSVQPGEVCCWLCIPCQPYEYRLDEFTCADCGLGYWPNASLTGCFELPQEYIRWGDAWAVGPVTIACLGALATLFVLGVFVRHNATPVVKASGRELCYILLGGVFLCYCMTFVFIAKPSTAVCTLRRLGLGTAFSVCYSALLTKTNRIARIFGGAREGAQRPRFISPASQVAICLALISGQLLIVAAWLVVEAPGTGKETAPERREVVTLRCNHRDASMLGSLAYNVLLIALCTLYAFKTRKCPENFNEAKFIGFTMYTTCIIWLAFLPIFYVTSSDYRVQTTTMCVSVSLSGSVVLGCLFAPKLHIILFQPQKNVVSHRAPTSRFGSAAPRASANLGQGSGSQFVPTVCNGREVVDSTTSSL
# Chain of Metabotropic glutamate receptor 8 (P70579 whole entry): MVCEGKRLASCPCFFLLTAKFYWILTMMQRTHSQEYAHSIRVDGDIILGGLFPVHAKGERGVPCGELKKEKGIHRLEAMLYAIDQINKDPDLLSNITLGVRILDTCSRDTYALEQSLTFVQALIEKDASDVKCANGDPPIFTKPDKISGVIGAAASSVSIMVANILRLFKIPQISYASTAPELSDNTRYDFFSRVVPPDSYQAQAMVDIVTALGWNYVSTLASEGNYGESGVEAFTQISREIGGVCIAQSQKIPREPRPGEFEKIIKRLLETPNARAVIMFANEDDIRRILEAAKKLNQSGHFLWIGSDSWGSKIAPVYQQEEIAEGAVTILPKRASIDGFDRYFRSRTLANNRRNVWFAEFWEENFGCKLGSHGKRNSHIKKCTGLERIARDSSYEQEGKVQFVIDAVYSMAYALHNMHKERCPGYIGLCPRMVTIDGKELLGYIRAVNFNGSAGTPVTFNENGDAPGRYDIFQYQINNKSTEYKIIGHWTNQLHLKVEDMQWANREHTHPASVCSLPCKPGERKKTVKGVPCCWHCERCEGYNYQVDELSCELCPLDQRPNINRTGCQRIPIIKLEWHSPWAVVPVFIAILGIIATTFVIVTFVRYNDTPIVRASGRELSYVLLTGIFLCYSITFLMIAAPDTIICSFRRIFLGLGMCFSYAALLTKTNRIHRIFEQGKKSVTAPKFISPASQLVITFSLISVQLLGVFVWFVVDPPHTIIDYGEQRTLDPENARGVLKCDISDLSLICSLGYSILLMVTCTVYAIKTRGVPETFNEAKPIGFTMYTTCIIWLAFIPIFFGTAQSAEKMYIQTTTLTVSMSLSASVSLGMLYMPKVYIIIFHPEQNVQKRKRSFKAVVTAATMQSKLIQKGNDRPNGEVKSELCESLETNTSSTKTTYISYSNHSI
# Chain of Metabotropic glutamate receptor 8 (Rattus norvegicus) (P70579 whole entry): as above
# Chain of Metabotropic glutamate receptor 6 (P35349 whole entry): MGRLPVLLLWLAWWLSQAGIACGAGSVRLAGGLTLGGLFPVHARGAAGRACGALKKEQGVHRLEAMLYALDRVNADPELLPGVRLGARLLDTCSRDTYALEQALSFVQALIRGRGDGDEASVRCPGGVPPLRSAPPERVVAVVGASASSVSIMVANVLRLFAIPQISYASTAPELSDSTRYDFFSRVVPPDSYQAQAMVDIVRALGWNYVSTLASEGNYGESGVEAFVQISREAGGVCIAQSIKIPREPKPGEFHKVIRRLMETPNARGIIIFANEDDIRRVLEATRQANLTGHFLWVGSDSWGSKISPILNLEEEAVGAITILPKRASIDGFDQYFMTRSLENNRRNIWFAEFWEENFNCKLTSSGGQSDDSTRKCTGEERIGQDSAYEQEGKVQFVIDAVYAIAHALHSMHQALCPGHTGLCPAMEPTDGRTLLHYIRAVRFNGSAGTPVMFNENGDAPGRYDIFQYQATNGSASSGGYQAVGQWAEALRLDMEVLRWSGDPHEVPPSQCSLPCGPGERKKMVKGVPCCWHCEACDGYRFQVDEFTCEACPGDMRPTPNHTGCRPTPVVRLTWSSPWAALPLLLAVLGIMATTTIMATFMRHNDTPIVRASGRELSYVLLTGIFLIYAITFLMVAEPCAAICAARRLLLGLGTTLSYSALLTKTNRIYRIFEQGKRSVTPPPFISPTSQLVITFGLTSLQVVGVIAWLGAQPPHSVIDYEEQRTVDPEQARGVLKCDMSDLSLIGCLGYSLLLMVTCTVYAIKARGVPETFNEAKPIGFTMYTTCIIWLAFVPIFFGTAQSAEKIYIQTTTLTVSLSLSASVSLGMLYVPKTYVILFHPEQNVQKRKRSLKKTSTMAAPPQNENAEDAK
EC50 [1] [µM],EC50 [2] [µM],EC50 [3] [µM],EC50 [4] [µM],EC50 [5] [µM],EC50 [6] [µM],Emax [7] [%],Emax [8] [%],Activity [9],Activity [10],Activity [11],EC50 [12] [µM],SMILES
> 1000,7.2,> 1000,18.4,1200,10.1,–,–,–,–,–,–,N[C@@]1(C(=O)O)C[C@H](C(=O)O)[C@H](C(=O)O)C1
> 5000,48.3,> 5000,378,–,56.2,75,36,Agonist,Partial agonist,Agonist,> 5000,N[C@@]1(C(=O)O)C[C@@H](C(=O)O)N(C(=O)/C=C/C(=O)O)C1
